Assay results reported in ChEMBL document CHEMBL3603735 (J Med Chem, 2015).
pEC50, pKi: −log10 of the molar value.

Tests used:
[1] = target: Neuronal acetylcholine receptor; alpha4/beta2 (Rattus norvegicus, UniProt P09483+P12390); experiment: Displacement of [3H]epibatidine from alpha4beta2 nAChR in rat cortex membranes by liquid scintillation counting method; assay type: cell membranes
Summary of the method: (§1)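 Rat hippocampus (α7) or cortex (α4β2) membranes. Ki obtained by simultaneous nonlinear least-squares fitting of three saturation plus three competition binding experiments per compound per subtype.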

[2] = target: T1, Neuronal acetylcholine receptor; alpha3/beta4 (Homo sapiens, UniProt P30926+P32297); experiment: Displacement of [3H]epibatidine from human alpha3beta4 nAChR expressed in HEK293 cell membranes by liquid scintillation counting method
Summary of the method: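 Competition against [3H]epibatidine on membranes of human α3β4-transfected cells. Ki obtained by simultaneously fitting three independent saturation and three competition experiments per compound with nonlinear least squares.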

[3] = target: T2, Neuronal acetylcholine receptor; alpha4/beta2 (Homo sapiens, UniProt P17787+P43681); experiment: Agonist activity at human alpha4beta2 nAChR expressed in rat GH4C1 cells assessed as induction of peak current amplitude at holding potential of -70 mV by whole-cell patch clamp assay relative to acetylcholine; assay type: cell-based; details: GH4-C1
Summary of the method: (§2)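 Human α3β4 or α4β2 nAChR transiently transfected into rat anterior pituitary GH4C1 cells (0.5 μg each subunit cDNA, magnetofection). Whole-cell patch clamp at −70 mV holding potential, with gravity-driven fast perfusion. Agonist concentrations applied sequentially. Peak currents normalized to 1 mM ACh on the same cell. EC50, Imax and nH from Hill equation fit.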

[4] = target: T2, Neuronal acetylcholine receptor; alpha4/beta2; experiment: Agonist activity at human alpha4beta2 nAChR expressed in rat GH4C1 cells assessed as induction of peak current amplitude at holding potential of -70 mV by whole-cell patch clamp assay; assay type: cell-based, GH4-C1; summary of the method: as §2
[5] = target: T1, Neuronal acetylcholine receptor; alpha3/beta4; experiment: Agonist activity at human alpha3beta4 nAChR expressed in rat GH4C1 cells assessed as induction of peak current amplitude at holding potential of -70 mV by whole-cell patch clamp assay relative to acetylcholine; assay type: cell-based; details: GH4-C1; summary of the method: as §2
[6] = target: T2, Neuronal acetylcholine receptor; alpha4/beta2; experiment: Agonist activity at human alpha4beta2 nAChR in (alpha4)3(beta2)2 stoichiometry form relative to control; assay type: protein-complex assay
[7] = target: T1, Neuronal acetylcholine receptor; alpha3/beta4; experiment: Agonist activity at human alpha3beta4 nAChR expressed in rat GH4C1 cells assessed as induction of peak current amplitude at holding potential of -70 mV by whole-cell patch clamp assay; assay type: cell-based, GH4-C1
Summary of the method: (§3)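 Human α3β4 or α4β2 subunit cDNAs (0.5 μg each) transiently transfected into rat GH4C1 cells by magnetofection. Whole-cell voltage clamp at −70 mV, 85−90% series-resistance compensation, fast gravity-perfusion exchanger. Agonist concentrations applied sequentially; peak currents normalized to 1 mM ACh on the same cell. EC50 and nH from Hill-equation fit where possible.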

[8] = target: T2, Neuronal acetylcholine receptor; alpha4/beta2; experiment: Selectivity index, ratio of EC50 for human alpha3beta4 nAChR expressed in rat GH4C1 cells to EC50 for human alpha4beta2 nAChR expressed in rat GH4C1 cells; assay type: cell-based; details: GH4-C1; summary of the method: as §3
[9] = target: Neuronal acetylcholine receptor subunit alpha-7 (Rattus norvegicus, UniProt Q05941); experiment: Displacement of [125I]]-alpha-bungarotoxin from alpha7 nAChR in rat hippocampus membranes by liquid scintillation counting method; assay type: cell membranes, Membrane; summary of the method: as §1
Neuronal acetylcholine receptor subunit alpha-7, sequence (Q05941 whole entry): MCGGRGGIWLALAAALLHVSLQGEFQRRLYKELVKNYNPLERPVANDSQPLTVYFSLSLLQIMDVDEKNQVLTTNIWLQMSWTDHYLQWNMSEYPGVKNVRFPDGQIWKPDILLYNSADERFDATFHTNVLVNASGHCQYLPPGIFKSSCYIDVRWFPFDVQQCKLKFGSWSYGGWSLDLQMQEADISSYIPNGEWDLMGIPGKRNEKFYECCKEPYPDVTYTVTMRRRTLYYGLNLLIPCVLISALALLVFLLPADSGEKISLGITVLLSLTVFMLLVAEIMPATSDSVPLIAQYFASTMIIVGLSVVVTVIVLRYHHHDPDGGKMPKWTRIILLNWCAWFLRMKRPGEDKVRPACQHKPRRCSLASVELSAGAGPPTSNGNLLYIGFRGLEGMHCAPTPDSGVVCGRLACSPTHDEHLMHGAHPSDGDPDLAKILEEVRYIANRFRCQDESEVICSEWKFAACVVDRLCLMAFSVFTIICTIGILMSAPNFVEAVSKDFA

T2 sequence (P17787 whole entry, the tested form may be a part): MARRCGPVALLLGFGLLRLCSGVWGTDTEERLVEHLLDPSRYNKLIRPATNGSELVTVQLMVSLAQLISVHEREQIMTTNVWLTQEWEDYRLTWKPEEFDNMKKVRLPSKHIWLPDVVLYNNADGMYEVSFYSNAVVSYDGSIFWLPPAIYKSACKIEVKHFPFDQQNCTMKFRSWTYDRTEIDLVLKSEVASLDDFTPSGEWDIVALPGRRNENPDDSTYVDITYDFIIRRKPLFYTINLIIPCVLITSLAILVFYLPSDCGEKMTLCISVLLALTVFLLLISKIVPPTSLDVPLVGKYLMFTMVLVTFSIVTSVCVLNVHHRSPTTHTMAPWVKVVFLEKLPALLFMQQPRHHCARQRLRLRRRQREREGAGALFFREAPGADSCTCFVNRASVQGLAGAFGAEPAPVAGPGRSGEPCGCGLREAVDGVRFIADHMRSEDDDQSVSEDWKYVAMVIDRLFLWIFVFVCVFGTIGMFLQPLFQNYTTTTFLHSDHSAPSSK
T2 sequence (P43681 whole entry, the tested form may be a part): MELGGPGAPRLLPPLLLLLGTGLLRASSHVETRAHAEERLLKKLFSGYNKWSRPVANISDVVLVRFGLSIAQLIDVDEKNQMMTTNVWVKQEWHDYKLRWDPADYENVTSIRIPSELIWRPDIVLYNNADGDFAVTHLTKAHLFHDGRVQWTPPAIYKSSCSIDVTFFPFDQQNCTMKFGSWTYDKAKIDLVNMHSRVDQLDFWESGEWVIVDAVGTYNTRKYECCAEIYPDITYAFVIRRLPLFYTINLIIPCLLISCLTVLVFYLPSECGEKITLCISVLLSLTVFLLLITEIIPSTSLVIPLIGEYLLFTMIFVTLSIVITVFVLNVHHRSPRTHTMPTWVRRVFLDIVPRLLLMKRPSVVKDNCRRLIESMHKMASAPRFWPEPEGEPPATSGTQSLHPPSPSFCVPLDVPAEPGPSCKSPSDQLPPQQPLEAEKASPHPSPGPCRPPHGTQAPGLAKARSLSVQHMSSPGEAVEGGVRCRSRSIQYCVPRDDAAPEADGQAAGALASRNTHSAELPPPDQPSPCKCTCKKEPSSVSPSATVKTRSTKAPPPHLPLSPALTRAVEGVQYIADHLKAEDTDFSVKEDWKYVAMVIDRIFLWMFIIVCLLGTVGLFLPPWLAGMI
Neuronal acetylcholine receptor; alpha4/beta2 (Rattus norvegicus, UniProt P09483+P12390), sequence (P09483 whole entry): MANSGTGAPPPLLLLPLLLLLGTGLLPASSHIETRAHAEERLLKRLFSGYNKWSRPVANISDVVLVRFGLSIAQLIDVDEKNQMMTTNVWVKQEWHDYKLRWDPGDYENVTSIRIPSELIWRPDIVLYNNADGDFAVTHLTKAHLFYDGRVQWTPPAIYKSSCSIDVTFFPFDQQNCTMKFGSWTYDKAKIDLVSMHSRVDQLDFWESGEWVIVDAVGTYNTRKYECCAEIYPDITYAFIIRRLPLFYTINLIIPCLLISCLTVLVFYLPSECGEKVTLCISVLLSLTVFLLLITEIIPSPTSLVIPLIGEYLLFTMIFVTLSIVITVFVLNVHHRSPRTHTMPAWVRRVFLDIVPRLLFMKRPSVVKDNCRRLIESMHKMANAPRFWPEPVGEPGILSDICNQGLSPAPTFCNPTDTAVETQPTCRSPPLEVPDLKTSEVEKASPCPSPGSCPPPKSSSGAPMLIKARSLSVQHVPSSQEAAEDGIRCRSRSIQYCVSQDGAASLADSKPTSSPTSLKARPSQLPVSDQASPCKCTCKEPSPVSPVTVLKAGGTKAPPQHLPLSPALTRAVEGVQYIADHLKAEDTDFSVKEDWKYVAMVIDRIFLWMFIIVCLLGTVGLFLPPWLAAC
Neuronal acetylcholine receptor; alpha4/beta2 (Rattus norvegicus, UniProt P09483+P12390), sequence (P12390 whole entry): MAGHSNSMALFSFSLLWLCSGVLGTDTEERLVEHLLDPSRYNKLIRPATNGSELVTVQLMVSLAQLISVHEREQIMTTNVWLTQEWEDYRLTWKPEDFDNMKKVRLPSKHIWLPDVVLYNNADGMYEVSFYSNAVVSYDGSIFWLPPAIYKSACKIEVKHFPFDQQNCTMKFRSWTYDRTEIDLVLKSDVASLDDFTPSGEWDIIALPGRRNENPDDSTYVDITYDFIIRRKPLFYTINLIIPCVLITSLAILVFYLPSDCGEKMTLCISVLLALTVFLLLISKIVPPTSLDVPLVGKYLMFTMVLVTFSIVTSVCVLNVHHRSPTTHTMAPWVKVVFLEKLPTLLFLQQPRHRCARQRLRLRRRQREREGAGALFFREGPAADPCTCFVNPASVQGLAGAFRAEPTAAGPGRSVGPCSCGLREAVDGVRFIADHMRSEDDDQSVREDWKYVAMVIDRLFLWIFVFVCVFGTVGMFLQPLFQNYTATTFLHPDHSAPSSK
T1 sequence (P30926 whole entry): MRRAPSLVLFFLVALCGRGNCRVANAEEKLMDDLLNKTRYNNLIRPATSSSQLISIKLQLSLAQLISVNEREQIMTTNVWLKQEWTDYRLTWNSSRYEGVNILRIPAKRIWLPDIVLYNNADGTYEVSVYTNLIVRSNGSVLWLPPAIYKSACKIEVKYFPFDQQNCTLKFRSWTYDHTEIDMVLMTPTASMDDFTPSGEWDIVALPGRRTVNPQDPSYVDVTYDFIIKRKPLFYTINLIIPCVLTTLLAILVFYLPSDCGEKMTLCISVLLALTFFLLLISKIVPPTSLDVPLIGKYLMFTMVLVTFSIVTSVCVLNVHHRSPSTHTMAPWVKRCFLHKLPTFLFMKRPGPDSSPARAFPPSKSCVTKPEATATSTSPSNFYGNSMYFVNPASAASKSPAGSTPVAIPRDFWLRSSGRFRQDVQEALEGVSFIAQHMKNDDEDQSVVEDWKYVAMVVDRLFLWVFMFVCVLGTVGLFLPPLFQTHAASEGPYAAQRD
T1 sequence (P32297 whole entry): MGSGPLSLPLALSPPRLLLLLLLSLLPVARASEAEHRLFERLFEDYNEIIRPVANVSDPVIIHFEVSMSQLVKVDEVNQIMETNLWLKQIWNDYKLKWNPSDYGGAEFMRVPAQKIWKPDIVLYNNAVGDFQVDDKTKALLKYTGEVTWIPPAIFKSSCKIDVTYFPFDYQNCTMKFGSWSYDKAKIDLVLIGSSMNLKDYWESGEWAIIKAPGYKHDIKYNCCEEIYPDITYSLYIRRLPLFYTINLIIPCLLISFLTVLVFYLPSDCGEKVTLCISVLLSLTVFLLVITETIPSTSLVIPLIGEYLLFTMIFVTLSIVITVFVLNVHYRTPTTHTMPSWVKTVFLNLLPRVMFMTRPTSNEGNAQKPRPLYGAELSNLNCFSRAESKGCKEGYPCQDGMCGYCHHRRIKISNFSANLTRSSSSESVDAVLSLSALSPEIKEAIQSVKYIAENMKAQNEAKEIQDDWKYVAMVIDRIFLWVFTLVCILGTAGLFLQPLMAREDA

c1ccc(OC[C@@H]2CCN2)cc1
pKi [1]: 7.28

COc1ccc(O)cc1OC[C@@H]1CCCN1
pKi [1]: 5.97 | pKi [2]: 5.11

OCCCCC#Cc1cncc(OC[C@@H]2CCN2)c1
Imax [3]: 39% | pEC50 [4]: 9.57 | Imax [5]: 24% | Efficacy [6]: 6%

CN1CCC[C@H]1[C@@H]1COc2ccc(O)cc2O1
Imax [3]: 29% | pEC50 [4]: 6.52 | Imax [5]: 28% | pEC50 [7]: 4.77 | Ratio EC50 [8]: 57

Oc1cccc(OC[C@@H]2CCCN2)c1
pKi [1]: 6.39 | pKi [9]: 6.67 | pKi [2]: 5.42

Oc1cncc(OC[C@@H]2CCCN2)c1
pKi [1]: 8.60 | pKi [9]: 5.46 | pKi [2]: 7.00

CN1CCC[C@H]1COc1cncc(O)c1
pKi [1]: 8.43 | pKi [9]: 6.49 | pKi [2]: 6.63 | Imax [3]: 661% | pEC50 [4]: 4.14 | Imax [5]: 15%

C[C@H](Oc1cccc(O)c1)[C@@H]1CCCN1C
pKi [1]: 6.72 | pKi [9]: 6.13 | pKi [2]: 6.12

Oc1cccc(OC[C@@H]2CCN2)c1
pKi [1]: 8.15 | pKi [9]: 5.92 | pKi [2]: 7.40

C[C@@H](Oc1cccnc1)[C@@H]1CCCN1C (racemic)
pKi [1]: 7.57 | pKi [9]: 6.41 | pKi [2]: 5.30 | Imax [3]: 39% | pEC50 [4]: 7.89 | Imax [5]: 7%

C[C@@H](Oc1ccccc1)[C@@H]1CCCN1C (racemic)
pKi [1]: 5.81 | pKi [9]: 4.82 | pKi [2]: 5.89

COc1ccccc1OC[C@@H]1CCCN1C
pKi [1]: 5.03 | pKi [2]: 6.13

CN1CC[C@H]1COc1ccccc1
pKi [1]: 7.00

COc1ncccc1OC[C@@H]1CCCN1C
pKi [1]: 5.14 | pKi [2]: 6.10

COc1ccccc1OC[C@@H]1CCCN1
pKi [1]: 4.27 | pKi [2]: 5.44

C[C@@H](Oc1cccc(O)c1)[C@@H]1CCCN1C (racemic)
pKi [1]: 7.95 | pKi [9]: 7.24 | pKi [2]: 6.59

C[C@H](Oc1cccnc1)[C@@H]1CCCN1C
pKi [1]: 6.06 | pKi [9]: 5.21 | pKi [2]: 5.25

CC(Oc1ccccc1)C1CCCN1C (mixture of isomers)
pKi [1]: 5.34 | pKi [9]: 5.05 | pKi [2]: 5.85

COc1ccncc1OC[C@@H]1CCCN1
pKi [1]: 6.21 | pKi [9]: 4.67 | pKi [2]: 5.54

COc1ncccc1OC[C@@H]1CCCN1
pKi [1]: 5.05 | pKi [2]: 5.28

CN1CCC[C@H]1COc1cccc(O)c1
pKi [1]: 8.96 | pKi [9]: 6.92 | pKi [2]: 7.13 | Imax [3]: 162% | pEC50 [4]: 5.36 | Imax [5]: 85% | pEC50 [7]: 5.05

COc1ccncc1OC[C@@H]1CCCN1C
pKi [1]: 6.59 | pKi [9]: 5.03 | pKi [2]: 5.68

COc1ccc(O)cc1OC[C@@H]1CCCN1C
pKi [1]: 7.72 | pKi [9]: 5.94 | pKi [2]: 6.57 | Imax [3]: 17% | Imax [5]: 7%

CN1CC[C@H]1COc1cccc(O)c1
pKi [1]: 8.07 | pKi [9]: 7.54 | pKi [2]: 6.99 | Imax [3]: 131% | Imax [5]: 57% | pEC50 [7]: 5.04
